# M1 antagonist: blocks the rat M1 muscarinic receptor response to acetylcholine | B-score at 10 µM | 64,000 tested, 3.4% active | P08482 | CHO-M1 cells, Fluo-4 calcium, ACh EC80 antagonist mode; hits give low values | AID 628;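 active means calcium fluorescence response, raw or row-and-column corrected B-score, differing from the plate sample mean either way at a set confidence level, mostly lower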
# M1 agonist: agonists of M1 muscarinic receptor; CHO-M1 cells, Fluo-4 calcium fluorescence, agonist mode; hits give high values; B-score at 10 µM; 64,000 tested, 3% active;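 active means fluorescence rise, raw or as B-score row- and column-corrected plate score, outside the 99.7% band of its plate's samples, either direction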
# HEK293 NFkB inh: lowers PMA/ionomycin-induced NF-kB signal in HEK293 cells; HEK-293 NF-kB luciferase reporter, luminescence; inhibition, % at 3 µM; 62,000 tested, 0.21% active; AID 465;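 active means inhibition above the mean of all tested compounds plus 3 SD, cut at about 40% in these data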;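 further: 0% = stimulated DMSO wells and 100% = 10 µM reference inhibitor 5653914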
#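 Material: HEK-293 cells with stable firefly luciferase reporter driven by four HIV NF-kB elements / Also added: PMA plus ionomycin mix as NF-kB-activating stimulus / Compound dosing: 3 µM once, 0.30% DMSO / Times: 1 h pretreatment, 16 h stimulation, 37 °C / Signal: luminescence / Evaluation: per-plate % inhibition versus controls / Benchmarks: DMSO and 10 µM reference inhibitor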
# D1 allo mod: allosteric modulators of human D1 dopamine receptor | B-score at 10 µM | 58,000 tested, 5.9% active | P21728 | HEK293 D1, CRE-luciferase, dopamine EC30 potentiation; actives deviate in either direction;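 active means luminescence count or its row- and column-corrected plate score outside the 99.7% band of the plate's sample wells, on either side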
# Target sequence (P21728 whole entry, looked up): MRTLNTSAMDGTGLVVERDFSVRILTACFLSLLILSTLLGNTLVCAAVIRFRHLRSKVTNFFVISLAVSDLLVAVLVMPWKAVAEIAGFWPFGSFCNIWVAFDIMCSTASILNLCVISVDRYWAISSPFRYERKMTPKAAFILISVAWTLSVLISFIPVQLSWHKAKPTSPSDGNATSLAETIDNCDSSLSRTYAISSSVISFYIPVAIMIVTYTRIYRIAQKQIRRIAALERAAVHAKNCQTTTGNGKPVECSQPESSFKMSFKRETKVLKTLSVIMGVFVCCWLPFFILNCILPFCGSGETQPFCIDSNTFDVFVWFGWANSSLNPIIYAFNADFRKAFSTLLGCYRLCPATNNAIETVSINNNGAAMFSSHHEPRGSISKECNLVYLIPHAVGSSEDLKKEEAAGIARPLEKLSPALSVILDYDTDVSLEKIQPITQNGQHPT
# BAP1 inh: human BAP1 deubiquitinase inhibition; Q92560; recombinant BAP1, Ub-AMC hydrolysis fluorescence kinetic; hits give low values; calls only at 20 µM; 72,000 tested, 0.48% active; AID 436;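 active means activity remaining at or below 50% of control, provided the compound also passes the data quality filters; inactive means the rest, including low values that fail the filters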;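 further: 100% = DMSO wells rate and 0% = substrate alone blank rate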
# DAT uptake mod: modulates human dopamine transporter uptake under cocaine; Q01959; LLC-PK1 hDAT cells, [14C]-dopamine uptake with cocaine IC80; actives deviate in either direction; B-score at 10 µM; 110,000 tested, 1.3% active; AID 449768;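 active means Z score or B-score, a plate-position-corrected score, falls beyond the plate's 99.7% confidence bounds, in either direction; inactive means both scores lie inside the 99.7% bounds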;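 further: scored against the spread of the other compound wells on the same plate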
# M1 agonist conf: confirmation of rat M1 muscarinic receptor agonists. shares compounds with M1 agonist. CHO-M1 cells, Fluo-4 calcium fluorescence, agonist mode; actives lie on both sides. fluorescence change (max-min) at 10 µM. 1,700 tested, 19% active;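 active means fluorescence change differs from the solvent-only DMSO control mean at a set confidence level in both duplicate runs; inconclusive means differs from solvent-only control mean in just one of two runs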;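 further: an EC20 dose of acetylcholine follows compound addition during the same imaging run; raw fluorescence intensity difference in instrument units with no normalization to controls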
# M4 ag counter: rat M4 muscarinic agonism, M1 counter-screen; shares compounds with M1 agonist; CHO M4/Gqi5 cells, Fluo-4 calcium fluorescence, agonist mode; actives lie on both sides; fluorescence change (max-min) at 10 µM; 1,700 tested, 9% active; AID 1741;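 active means fluorescence change differing from the plate's solvent-only control wells at 99.7% confidence in both duplicates, whether higher or lower; inconclusive means differs from solvent controls in only one of two duplicates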
# D1 PAM confirm: D1 receptor (human) allosteric modulation, confirmed; shares compounds with D1 allo mod; HEK293 D1 CRE-luciferase, dopamine EC30 potentiation; hits give high values; luminescence at 10 µM; 2,200 tested, 88% active;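 active means luminescence in either of two replicates above the same-plate mean plus 3 SD of the low-dose dopamine control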
# D1 no dopamine: D1 (human) signaling in absence of dopamine. 1,900 tested, 0.8% active. luminescence at 10 µM. HEK293 D1 CRE-luciferase, luminescence, no dopamine; hits give high values. AID 646. shares compounds with D1 allo mod; in the data active means luminescence above about 3900
# Isoprot counter: isoproterenol response counter-screen activity for D1 modulators | shares compounds with D1 allo mod | HEK293 D1 CRE-luciferase, isoproterenol EC30 counter-screen | calls only at 10 µM | 2,200 tested, 63% active;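 active means luminescence in either replicate above plate mean of wells with a partly effective reference agonist dose plus 3 SD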;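 further: isoproterenol raises cAMP through native beta-adrenoceptor Gs so signal bypasses D1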
# An asterisk follows results filed as active; i = inactive; ? = inconclusive; · = no result shown; + = active, no number. Shown are actives, neighbours in structure and some others; about 7.2% of the full set was active somewhere.
SMILES,M1 antagonist,M1 agonist,HEK293 NFkB inh,D1 allo mod,BAP1 inh,DAT uptake mod,M1 agonist conf,M4 ag counter,D1 PAM confirm,D1 no dopamine,Isoprot counter
CCOC(=O)c1cc2c(=O)n3ccccc3nc2n(C(C)C)c1=NC(=O)c1ccncc1,0.093,2.5*,2,5.7*,·,0.69,?,-41,16620*,1616,+
CCN(CC)c1ccc2c(c1)OC(N)=C(C#N)C2c1cccnc1 (centres undefined),-4.6*,18*,53*,9.3*,i,-1.8,681*,652*,13200*,2064,+
CC(=O)Nc1nc2n(n1)C(c1ccccc1)C=C(c1ccccc1)N2 (centres undefined),0.27,20*,9,3.4*,i,0.98,132*,97,6792*,1432,i
COC(=O)c1cccc(S(=O)(=O)N2CCC(NC(=O)NC34CC5CC(CC(C5)C3)C4)CC2)c1,-1.7,3.8*,12,4.6*,·,-0.38,?,-58,11624*,1536,i
COc1ccc(C=Nc2cccc(-c3cnc[nH]3)c2)cc1,·,·,·,·,i,·,·,·,·,·,·
CCOC(=O)N1CCN(Cc2nc(N)nc(Nc3ccc(OC)cc3)n2)CC1,·,·,·,·,·,-0.56,·,·,·,·,·
Cc1onc(-c2ccccc2)c1C(=O)OCC(=O)Nc1ccc2c(c1)OCO2,0.5,0.055,17,-1.2,i,-0.71,·,·,·,·,·
O=Cc1cn(CC(=O)N2CCOCC2)c2ccccc12,·,·,·,·,·,0.38,·,·,·,·,·
Cc1sc(NC(=O)CSc2nnc(COc3ccccc3)n2C)c(C#N)c1C,-0.17,2.4*,28,6.8*,i,-1,?,-51,6452,1688,i
CCN1CCN(C(c2cccs2)C(C)NC(=O)CC(C)C)CC1 (centres undefined),1.1,-2.7*,-2,4.7*,i,0.0024,?,-87,3812,1520,i
COc1ccc(C2=Nn3c(nnc3-c3ccncc3)SC2)cc1,·,·,·,·,·,-0.17,·,·,·,·,·
COc1cc(Br)c(C2C(C(=O)OC3CCCC3)=C(C)NC3=C2C(=O)CCC3)cc1OC (centres undefined),·,·,·,·,i,·,·,·,·,·,·
CC1Cc2ccccc2N1C(=O)c1ccc2snnc2c1 (centres undefined),0.31,7.5*,5,15*,i,0.45,-18,?,13280*,1492,+
CN(c1ccccc1)S(=O)(=O)c1ccc(C(=O)OCC(=O)NCc2ccco2)cc1,0.22,-0.1,7,-0.14,i,1,·,·,·,·,·
CCOC(=O)C1CCCN(C(=O)c2cc3nc(-c4cccc(OC)c4)cc(C(F)(F)F)n3n2)C1 (centres undefined),-1.5,3.7*,5,11*,i,2.7*,-15,-28,14152*,1432,+
CCc1cc2c(NCCCC(=O)O)ncnc2s1,·,·,·,·,i,·,·,·,·,·,·
COC(=O)C1=C(C)NC(C)=C(C(=O)OCCCBr)C1c1cccc([N+](=O)[O-])c1 (centres undefined),·,·,·,·,i,·,·,·,·,·,·
CCOC(=O)c1c(C)oc2c1c(C=NCc1ccccn1)c(O)c1ccccc12,-0.95,7.1*,17,4.2*,i,-0.03,28,-18,12568*,1616,i
O=C1c2ccccc2-c2onc3ccc(NCCCn4ccnc4)c1c23,-11*,97*,0,3.9*,i,0.27,9,272,11264*,1320,i
O=C(Nc1nc2n(n1)C(c1ccccc1)C=C(c1ccccc1)N2)c1ccco1 (centres undefined),-0.31,19*,17,2.9*,·,-0.42,44,26,11140*,1520,+
COc1ccc(-c2nc3ccccc3o2)cc1NC(=O)COc1ccc([N+](=O)[O-])cc1,·,·,·,·,i,·,·,·,·,·,·
